ChEMBL document CHEMBL3867431, “Synthesis and structure-activity relationships of novel arylpiperazines as potent antagonists of α1-adrenoceptor” (Eur J Med Chem, 2016)

Columns and labels:
[1] = molecular target: T1, Alpha-1D adrenergic receptor (Rattus norvegicus) (UniProt P23944); experiment: Antagonist activity at alpha1D-adrenoceptor in Wistar rat thoracic aorta assessed as inhibition of (-)-NE-induced contractions preincubated for 60 mins before (-)-NE challenge measured after 1 hr in presence of normetanephrine hydrochloride and (+/-)-propranolol hydrochloride
T1 sequence (whole entry): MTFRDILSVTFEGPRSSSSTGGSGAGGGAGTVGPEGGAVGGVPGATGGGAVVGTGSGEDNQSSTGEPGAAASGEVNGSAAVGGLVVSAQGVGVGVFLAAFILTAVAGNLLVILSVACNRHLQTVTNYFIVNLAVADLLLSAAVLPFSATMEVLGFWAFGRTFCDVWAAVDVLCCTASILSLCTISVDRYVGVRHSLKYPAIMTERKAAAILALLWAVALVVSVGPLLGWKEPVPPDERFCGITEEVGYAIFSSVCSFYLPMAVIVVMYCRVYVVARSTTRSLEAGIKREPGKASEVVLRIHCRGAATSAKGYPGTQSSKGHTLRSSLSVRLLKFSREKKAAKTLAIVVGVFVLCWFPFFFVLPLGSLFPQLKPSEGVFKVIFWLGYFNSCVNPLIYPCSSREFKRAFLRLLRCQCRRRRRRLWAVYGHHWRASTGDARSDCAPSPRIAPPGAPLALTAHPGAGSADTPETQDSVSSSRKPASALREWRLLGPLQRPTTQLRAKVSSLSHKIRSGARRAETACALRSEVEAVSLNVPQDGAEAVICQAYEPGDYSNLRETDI
In short: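 Male Wistar rat thoracic aorta strips, endothelium rubbed off and checked by loss of 100 µM acetylcholine relaxation after 1 µM (-)-NE contraction. Krebs solution, 1 g tension, at least 2 h equilibration. Isometric cumulative (-)-NE curves at 1 h intervals; third used as control, fourth after 60 min antagonist. pKB from the ED50 dose ratio. Mean ± SE, 4-5 experiments.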

[2] = molecular target: T2, Alpha-1A adrenergic receptor (Homo sapiens, UniProt P35348); experiment: Displacement of [3H]prazosin from human alpha1A-adrenoceptor expressed in CHO cell membranes measured after 30 mins
T2 sequence (P35348 whole entry): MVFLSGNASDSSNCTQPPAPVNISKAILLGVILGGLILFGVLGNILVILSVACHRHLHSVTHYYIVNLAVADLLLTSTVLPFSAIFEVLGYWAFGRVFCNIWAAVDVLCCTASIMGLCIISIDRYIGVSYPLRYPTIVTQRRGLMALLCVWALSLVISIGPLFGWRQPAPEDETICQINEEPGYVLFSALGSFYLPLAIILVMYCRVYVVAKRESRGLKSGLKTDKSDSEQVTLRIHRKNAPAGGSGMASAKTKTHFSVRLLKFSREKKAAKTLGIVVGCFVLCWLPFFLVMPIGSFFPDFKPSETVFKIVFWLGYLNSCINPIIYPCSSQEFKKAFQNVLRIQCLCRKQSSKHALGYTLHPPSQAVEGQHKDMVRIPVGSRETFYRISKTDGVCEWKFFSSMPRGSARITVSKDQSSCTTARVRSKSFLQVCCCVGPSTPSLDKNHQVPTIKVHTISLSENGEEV
In short: (§1)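 Membranes (30 µg protein) from stably transfected CHO cells, each expressing one human α1 subtype, incubated 30 min at 25 °C in 50 mM Tris-HCl pH 7.4 with 0.1-0.4 nM [3H]prazosin and competitor 1 pM-10 µM. Nonspecific binding defined with 10 µM phentolamine. Filtration over PEI-treated filters. Ki from IC50 via Cheng-Prusoff; 2-3 experiments in triplicate.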

[3] = molecular target: T3, Alpha-1A adrenergic receptor (Rattus norvegicus) (UniProt P43140); experiment: Antagonist activity at alpha1A-adrenoceptor in Wistar rat prostatic vas deference assessed as inhibition of (-)-NE-induced contractions preincubated for 60 mins before (-)-NE challenge measured after 45 mins
T3 sequence (whole entry): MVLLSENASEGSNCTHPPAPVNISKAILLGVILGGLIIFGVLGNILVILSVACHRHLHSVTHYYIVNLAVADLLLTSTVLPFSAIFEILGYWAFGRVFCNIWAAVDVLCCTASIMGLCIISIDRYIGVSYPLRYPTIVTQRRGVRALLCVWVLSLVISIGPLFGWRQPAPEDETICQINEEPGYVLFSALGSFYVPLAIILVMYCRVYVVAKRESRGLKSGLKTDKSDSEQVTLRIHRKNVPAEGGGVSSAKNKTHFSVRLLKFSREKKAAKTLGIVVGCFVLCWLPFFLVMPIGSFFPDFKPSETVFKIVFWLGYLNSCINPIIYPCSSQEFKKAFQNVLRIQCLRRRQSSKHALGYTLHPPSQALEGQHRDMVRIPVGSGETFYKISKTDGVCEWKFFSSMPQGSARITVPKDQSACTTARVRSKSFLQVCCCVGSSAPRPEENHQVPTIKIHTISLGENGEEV
In short: (§2)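 Male Wistar rats (275-300 g); prostatic vas deferens segments (2 cm) under 0.35 g tension at 37 °C in Tyrode with cocaine, aerated 5% CO2/95% O2. Tissue primed twice with 10 µM (-)-NE, then a cumulative isotonic (-)-NE curve. Antagonist equilibrated 60 min before a repeat curve. Line 1 gives pKB = log(DR-1) - log[B] at one or two concentrations; line 4 gives pA2 from Schild plot, slope constrained to -1. Mean ± SE, 4-5 experiments.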

[4] = molecular target: T4, Alpha-1B adrenergic receptor (Homo sapiens, UniProt P35368); experiment: Displacement of [3H]prazosin from human alpha1B-adrenoceptor expressed in CHO cell membranes measured after 30 mins; in short: as §1
T4 sequence (P35368 whole entry): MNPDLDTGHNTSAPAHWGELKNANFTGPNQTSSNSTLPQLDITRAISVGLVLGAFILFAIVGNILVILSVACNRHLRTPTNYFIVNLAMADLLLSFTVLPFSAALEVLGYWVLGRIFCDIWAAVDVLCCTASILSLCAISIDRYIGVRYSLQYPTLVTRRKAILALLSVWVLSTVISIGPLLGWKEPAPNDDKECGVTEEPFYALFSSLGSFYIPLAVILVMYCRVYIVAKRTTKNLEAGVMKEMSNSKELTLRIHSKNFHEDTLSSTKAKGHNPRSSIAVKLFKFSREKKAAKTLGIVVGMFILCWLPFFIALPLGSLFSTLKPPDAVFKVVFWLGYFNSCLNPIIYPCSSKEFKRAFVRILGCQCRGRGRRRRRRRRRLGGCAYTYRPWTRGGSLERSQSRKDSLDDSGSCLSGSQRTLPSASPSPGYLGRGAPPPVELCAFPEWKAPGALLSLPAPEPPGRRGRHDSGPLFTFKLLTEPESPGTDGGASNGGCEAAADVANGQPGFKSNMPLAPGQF

[5] = molecular target: T5, Alpha-1B adrenergic receptor (Rattus norvegicus, UniProt P15823); experiment: Antagonist activity at alpha1B-adrenoceptor in Wistar rat spleen assessed as inhibition of phenylphrine-induced contractions measured after 30 mins in presence of (+/-)-propranolol hydrochloride; conditions: 0.5 h
T5 sequence (P15823 whole entry): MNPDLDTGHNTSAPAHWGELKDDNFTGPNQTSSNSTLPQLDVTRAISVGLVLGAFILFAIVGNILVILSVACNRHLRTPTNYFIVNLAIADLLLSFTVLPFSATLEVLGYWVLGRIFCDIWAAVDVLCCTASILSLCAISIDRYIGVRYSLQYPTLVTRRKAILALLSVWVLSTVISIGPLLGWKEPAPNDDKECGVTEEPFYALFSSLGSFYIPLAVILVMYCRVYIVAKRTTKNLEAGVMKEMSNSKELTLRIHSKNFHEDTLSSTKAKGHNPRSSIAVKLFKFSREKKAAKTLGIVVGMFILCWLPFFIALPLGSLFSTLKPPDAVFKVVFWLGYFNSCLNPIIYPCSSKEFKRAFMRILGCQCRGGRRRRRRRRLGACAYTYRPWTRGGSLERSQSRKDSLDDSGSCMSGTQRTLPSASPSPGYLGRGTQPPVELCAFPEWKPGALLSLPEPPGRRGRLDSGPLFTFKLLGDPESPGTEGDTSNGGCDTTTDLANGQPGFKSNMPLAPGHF
In short: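 Male Wistar rat spleen strips in Krebs-type solution at 37 °C with (±)-propranolol 4 µM, under 1 g resting tension, equilibrated 2 h. Cumulative isometric phenylephrine curves at 30 min intervals; first discarded, second used as control, then a curve after 30 min antagonist incubation. pKB = log(DR-1) - log[B] from ED50 ratio. Mean ± SE, 4-5 experiments.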

[6] = molecular target: T6, Alpha-1D adrenergic receptor (Homo sapiens, UniProt P25100); experiment: Displacement of [3H]prazosin from human alpha1D-adrenoceptor expressed in CHO cell membranes measured after 30 mins; in short: as §1
T6 sequence (P25100 whole entry): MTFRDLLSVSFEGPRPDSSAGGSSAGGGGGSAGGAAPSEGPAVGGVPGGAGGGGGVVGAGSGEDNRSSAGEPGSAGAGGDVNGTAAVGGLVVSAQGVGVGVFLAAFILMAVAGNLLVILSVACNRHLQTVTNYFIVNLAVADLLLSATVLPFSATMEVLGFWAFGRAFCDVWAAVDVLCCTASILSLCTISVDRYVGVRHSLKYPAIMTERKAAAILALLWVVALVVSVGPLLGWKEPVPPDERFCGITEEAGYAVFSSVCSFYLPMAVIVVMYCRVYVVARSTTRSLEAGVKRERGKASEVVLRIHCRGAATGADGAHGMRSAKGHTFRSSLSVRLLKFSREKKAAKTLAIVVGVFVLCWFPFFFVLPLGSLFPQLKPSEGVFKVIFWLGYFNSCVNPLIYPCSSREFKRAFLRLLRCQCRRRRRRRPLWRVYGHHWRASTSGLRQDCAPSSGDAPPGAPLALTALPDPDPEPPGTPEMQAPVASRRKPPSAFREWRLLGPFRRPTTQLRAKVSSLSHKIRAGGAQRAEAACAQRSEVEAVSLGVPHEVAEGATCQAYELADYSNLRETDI

[7] = molecular target: T7, Alpha-1A adrenergic receptor (Rattus norvegicus, UniProt P43140); experiment: Competitive antagonist activity at alpha1A-adrenoceptor in Wistar rat prostatic vas deference assessed as inhibition of (-)-NE-induced contractions preincubated for 60 mins before (-)-NE challenge measured after 45 mins by Schild plot analysis; conditions: read-out: pA2 (converted); in short: as §2
T7 sequence (P43140 whole entry): T3 sequence (whole entry)

Compound	pKb [1]	Ki [2]	pKb [3]	Ki [4]	pKb [5]	Ki [6]	Kb [7]
COc1cccc(CCN2CCN(c3ccccc3OC(C)C)CC2)c1	9.46	2.75 nM	8.87	13.8 nM	8.92	1.32 nM	
CC(C)Oc1ccccc1N1CCN(CCc2ccc3c(c2)OCO3)CC1	8.33	0.389 nM	8.27	12.9 nM	8.03	1.74 nM	4.17 nM
CCOc1ccccc1N1CCN(CCc2ccc(OC)cc2)CC1	8.23	1.12 nM	8.89	10.2 nM	7.91	1.35 nM	
CC(C)Oc1ccccc1N1CCN(CCc2ccccc2)CC1	8.59	5.01 nM	8.29	77.6 nM	7.94	4.57 nM	
CCOc1ccccc1N1CCN(CCc2cccc(OC)c2)CC1	8.11	2.95 nM	8.39	25.1 nM	8.13	2.57 nM	
CCOc1ccccc1N1CCN(CCc2ccc(OC)c(OC)c2)CC1	8.79	2.09 nM	9.1	15.8 nM	8.89	0.603 nM	
COc1ccc(CCN2CCN(c3ccccc3OC(C)C)CC2)cc1OC	9.12	2 nM	9.55	10.5 nM	8.74	1.35 nM	
CCOc1ccccc1N1CCN(CCc2ccc3c(c2)OCO3)CC1	8.84	1.12 nM	9.09	5.37 nM	8.85	1.51 nM	
COc1ccccc1N1CCN(CCc2ccc3c(c2)OCO3)CC1	8.57	3.47 nM	8.47	5.25 nM	8.11	1.26 nM	
COc1ccccc1N1CCN(CCc2ccccc2)CC1	8.5	31.6 nM	7.76	91.2 nM	7.82	16.6 nM	
COc1ccc(CCN2CCN(c3ccccc3OC(C)C)CC2)cc1		2.24 nM		14.8 nM		3.09 nM	
